14 molecules from ChEMBL document CHEMBL1123990, “The in vitro dental plaque inhibitory properties of a series of N-[1-alkyl-4(1H)-pyridinylidene]alkylamines” (1988) can be followed below.

Converted amounts (≈) assume the structure as drawn. The source made the active and inactive calls. The calls are words filed in the database; no cut-off is given here.

Usually MBC stands for the lowest tested concentration that kills the bacteria rather than only halting them.

Experiment [1] relates to Actinomyces viscosus. The experiment in a line: Chlorohexidine coefficient for Actinomyces viscosus M-100. Format: functional. A digest of the protocol:
(§1)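 Hydroxylapatite-grown plaques were exposed once daily for 2 min to varying concentrations of agent until the organisms were killed. The highest level tested was 0.2% w/v for 5 days. Tests were run in duplicate. PBI is the concentration (mM) × duration (min) × frequency (days) needed for plaque kill. CC is the chlorhexidine PBI divided by the test-agent PBI.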

Experiment [2] relates to Actinomyces viscosus. The experiment in a line: Plaque bactericidal index against Actinomyces viscosus M-100 measured as chlorohexidine coefficient. Format: functional. A digest of the protocol:
as §1

Experiment [3] deals with Streptococcus sobrinus. The experiment in a line: Minimal bactericidal concentration against Streptococcus sobrinus 6715-13. Format: functional. A digest of the protocol: (§2)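 Plaques were grown on standardized ceramic hydroxylapatite plates and immersed once in agent for 30 min. They were rinsed with sterile distilled water, moved to fresh broth and incubated anaerobically at 37 °C. Kill meant no further culture acid production, no turbidity change, and no growth when 48-h post-treatment plaque samples were subcultured. Tests were run in duplicate.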

Experiment [4] deals with Streptococcus sobrinus. The experiment in a line: Plaque bactericidal index against Streptococcus sobrinus 6715-13 measured as chlorohexidine coefficient. Format: functional. A digest of the protocol: as §1
The subject of experiment [5] is Streptococcus sobrinus. Put plainly: Chlorohexidine coefficient for Streptococcus sobrinus 6715-13. Format: functional. The gist of the method:
as §1

Experiment [6] relates to Actinomyces viscosus. Put plainly: Plaque bactericidal index against Actinomyces viscosus M-100 measured as chlorohexidine coefficient; not bactericidal at highest concentration tested (0.2% w/v, 2min, 5 days). Format: functional, organism-based. A digest of the protocol: as §1
The subject of experiment [7] is Streptococcus sobrinus. The experiment in a line: Minimal bactericidal concentration against d Streptococcus sobrinus 6715-13; Not active at 20 mM. Format: functional, organism-based. A digest of the protocol: as §2
Experiment [8] deals with Streptococcus sobrinus. Put plainly: Plaque bactericidal index against Streptococcus sobrinus 6715-13 measured as chlorohexidine coefficient; d=Not bactericidal at highest concentration tested (0.2% w/v, 2min, 5 days). Format: functional, organism-based. A digest of the protocol:
as §1

Experiment [9] relates to Actinomyces viscosus. Put plainly: Plaque bactericidal index against Actinomyces viscosus M-100 measured as chlorohexidine coefficient; d=Not bactericidal at highest concentration tested (0.2% w/v, 2min, 5 days). Format: functional, organism-based. A digest of the protocol: as §1

As to `CCCCCCCCN=c1ccn(Cc2ccccc2)cc1.Cl`, the CC is on record as 1.6 in the experiment on Actinomyces viscosus [1] and 1.1 in the experiment on Streptococcus sobrinus [5]. Further, the PBI with Actinomyces viscosus [2] is given as 12; with Streptococcus sobrinus [4], 24. This molecule also gave an MBC with Streptococcus sobrinus [3] of 1500 µM.
Turning to `CN=c1ccn(C)cc1`, the PBI result with Actinomyces viscosus [6] and in the experiment on Streptococcus sobrinus [8] was “Not bactericidal” in each case. Besides, the MBC result in the experiment on Streptococcus sobrinus [7] is “inactive”.
As for `CCCCCCCCCN=c1ccn(CCCCCCCCC)cc1.Cl`, the CC in the experiment with Actinomyces viscosus [1] was 4; with Streptococcus sobrinus [5] it was 2.5. In addition, the PBI worked out at 5.2 with Actinomyces viscosus [2] and 10.4 in the experiment on Streptococcus sobrinus [4]. Further, in the experiment on Streptococcus sobrinus [3], the MBC amounted to 2610 µM.
As to `Br.CCCCCCCN=c1ccn(CCCCCCC)cc1`, the values for the CC in the experiment with Actinomyces viscosus [1] and with Streptococcus sobrinus [5] were 4 and 3.2, respectively. For the same molecule, the results for the PBI in the experiment on Actinomyces viscosus [2] and with Streptococcus sobrinus [4] were 5.4 and 8, respectively. In addition, the MBC in the experiment with Streptococcus sobrinus [3] was 1350 µM.
As for `CCCCCCCCCCCCN=c1ccn(C)cc1.I`, the CC was 1 in the experiment with Actinomyces viscosus [1] and 2.1 in the experiment on Streptococcus sobrinus [5]. For the same molecule, the PBI with Actinomyces viscosus [2] was 19.2; in the experiment with Streptococcus sobrinus [4], 12.4. The molecule further came in with an MBC in the experiment with Streptococcus sobrinus [3] of 1240 µM.
On the same counts, the results for `CCCCCCCCCn1ccc(=NCCCCCC)cc1.Cl` are 2.2, 8.8, 8.8, 2.9 and 290 µM.
On to `CCCCCCCN=c1ccn(CCCCCC)cc1.Cl`, for which the results for the CC in the experiment on Actinomyces viscosus [1] and in the experiment with Streptococcus sobrinus [5] were 3 and 2, respectively. The PBI came to 6.4 with Actinomyces viscosus [2] and 12.8 with Streptococcus sobrinus [4]. Besides, the minimum bactericidal concentration (MBC) with Streptococcus sobrinus [3] was determined as 1600 µM.
The corresponding values for `CCCCCCCCn1ccc(=NCCCCCC)cc1.Cl` are 6.4, 5.6, 3, 4.6 and 310 µM.
On the same counts, the results for `CCCCCCCCCn1ccc(=NCCCCCCCC)cc1.Cl` are 1.4, 1.9, 13.3, 13.3 and 1350 µM.
With `CCCCCCCCCCCCCCN=c1ccn(Cc2ccccc2)cc1`, the PBI result with Actinomyces viscosus [9] and in the experiment on Streptococcus sobrinus [8] was “Not bactericidal” each time. Also, in the experiment with Streptococcus sobrinus [3], the MBC worked out at 240 µM (≈ 91.3 µg/mL).
As to `Br.CCCCCCCCN=c1ccn(CC(CC)CCCC)cc1` (stereo unspecified), the CC in the experiment with Actinomyces viscosus [1] is 1.5; with Streptococcus sobrinus [5] it was 2. Also, the PBI in the experiment with Actinomyces viscosus [2] and in the experiment with Streptococcus sobrinus [4] was 12.5 throughout. Besides, in the experiment with Streptococcus sobrinus [3], the MBC amounted to 1250 µM.
On to `Br.CCCCC(CC)CN=c1ccn(CC(CC)CCCC)cc1` (stereo unspecified), for which the CC in the experiment with Actinomyces viscosus [1] is reported as 1; with Streptococcus sobrinus [5], 1.3. The PBI in the experiment with Actinomyces viscosus [2] and in the experiment with Streptococcus sobrinus [4] was 20 each time. In the experiment with Streptococcus sobrinus [3], this molecule gave an MBC of 1250 µM.
Turning to `Br.CCCCCCCCCN=c1ccn(CCCCCCCC)cc1`, the results for the CC in the experiment with Actinomyces viscosus [1] and in the experiment on Streptococcus sobrinus [5] were 1.9 and 2.6, respectively. Besides, the PBI in the experiment with Actinomyces viscosus [2] and in the experiment with Streptococcus sobrinus [4] was 9.7 in each case. The same molecule registered an MBC in the experiment with Streptococcus sobrinus [3] of 1210 µM.
In the case of `Br.CCCCCCCCn1ccc(=NCCCCCCC)cc1`, the CC stood at 1.8 in the experiment on Actinomyces viscosus [1] and 2.5 with Streptococcus sobrinus [5]. In addition, the PBI in the experiment on Actinomyces viscosus [2] and with Streptococcus sobrinus [4] was 10.4 in each case. The MBC against Streptococcus sobrinus [3] amounted to 1300 µM.
